Results published in ChEMBL document CHEMBL3352189 (J Med Chem, 2014).
Activity calls are given as the source filed them. The calls are words filed in the database; no cut-off is given here.

How the values were obtained:
[1] = Cytotoxicity against african green monkey Vero 76 cells after 3 days by Celltiter-Glo reagent based assay; type: cell-based; conditions: chlorocebus sabaeus, vero 76, 72 h
Method in brief: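 Vero 76 cells were seeded overnight at 12 000/well and given an 8-point 2-fold compound series (20 mM DMSO stock) in EMEM/10% FBS with no virus. Viability was read by CellTiter-Glo after 3 days relative to untreated cells. Run in duplicate; CC50 from a four-parameter logistic or sigmoidal fit.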

[2] = system: Venezuelan equine encephalitis virus; assay: Antiviral activity against Venezuelan equine encephalitis virus TC83 infected in Vero 76 cells assessed as reduction in virus-induced cytopathic effect after 2 days by Celltiter-Glo reagent based assay; type: functional, organism-based; conditions: TC83, Vero 76, 48 h
[3] = Selectivity index, ratio of CC50 for african green monkey Vero 76 cells to EC50 for Venezuelan equine encephalitis virus TC83; type: toxicity, cell-based; conditions: read-out: Ratio CC50/EC50
[4] = system: Venezuelan equine encephalitis virus; assay: Antiviral activity against Venezuelan equine encephalitis virus TrD infected in Vero 76 cells assessed as reduction in viral titer at 5 uM by crystal violet staining based microplaque assay relative to untreated control; type: functional, organism-based
[5] = system: Venezuelan equine encephalitis virus; assay: Antiviral activity against Venezuelan equine encephalitis virus V3526 infected in Vero 76 cells assessed as reduction in virus-induced cytopathic effect after 2 days by Celltiter-Glo reagent based assay; type: functional, organism-based; conditions: V3526, Vero 76, 48 h
[6] = system: Venezuelan equine encephalitis virus; assay: Antiviral activity against Venezuelan equine encephalitis virus TrD infected in Vero 76 cells assessed as reduction in virus-induced cytopathic effect after 2 days by Celltiter-Glo reagent based assay; type: functional, organism-based; conditions: Vero 76, 48 h
[7] = Aqueous solubility in PBS buffer; type: physicochemical
Method in brief: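 Solubility measured in 1× PBS at pH 7.4.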

[8] = system: Venezuelan equine encephalitis virus; assay: Antiviral activity against Venezuelan equine encephalitis virus TC83 infected in Vero 76 cells assessed as reduction in viral titer at 1 uM by crystal violet staining based microplaque assay relative to untreated control; type: functional

Structure (SMILES) | CC50 [1] | EC50 [2] | selectivity ratio [3] | further results
COc1ccccc1NC(=O)c1cc([N+](=O)[O-])ccc1/N=C1\CN(C)CCN1C | > 50 µM | 33.7 µM | > 1.5 | 
CCN1CCN(Cc2nc3ccc(I)cc3c(=O)n2-c2ccccc2)CC1 | > 50 µM | 17.1 µM | > 2.9 | 
CN1CCN(C)/C(=N/c2cc(F)c(F)cc2C(=O)Nc2ccccc2)C1 | > 50 µM | 4.4 µM | > 11.4 | 
CN1CCN(C)/C(=N/c2ccc([N+](=O)[O-])cc2C(=O)Nc2ccc(F)cc2)C1 | > 50 µM | 0.09 µM | > 556 | 
CN1CCN(C)/C(=N/c2ccc(F)cc2C(=O)Nc2ccccc2)C1 | > 50 µM | 6.4 µM | > 7.8 | 
CN1CCN(C)/C(=N/c2ccc(C(F)(F)F)cc2C(=O)Nc2ccccc2)C1 | > 50 µM | 22.3 µM | > 2.2 | 
CCN1CCN(Cc2nc3ccc(C(F)(F)F)cc3c(=O)n2-c2ccccc2F)CC1 | > 50 µM | > 25 µM |  | 
CCN1CCN(Cc2nc3ccc([N+](=O)[O-])cc3c(=O)n2C(C)C)CC1 | > 50 µM | > 25 µM |  | 
CNCCCN(C)Cc1nc2ccc([N+](=O)[O-])cc2c(=O)n1-c1ccccc1 | > 50 µM | 0.6 µM | > 83.3 | 
CN1CCN(C)/C(=N/c2ccc([N+](=O)[O-])cc2C(=O)Nc2ccccc2F)C1 | > 50 µM | 0.2 µM | > 250 | 
CCN1CCN(Cc2nc3ccccc3c(=O)n2-c2ccccc2F)CC1 | > 50 µM | > 25 µM |  | 
CCN1CCN(Cc2nc3ccc(C(N)=O)cc3c(=O)n2-c2ccccc2)CC1 | > 50 µM | > 25 µM |  | 
CCN1CCN(Cc2nc3ccc([N+](=O)[O-])cc3c(=O)n2Cc2ccccc2)CC1 | > 50 µM | > 25 µM |  | 
CCN1CCN(Cc2nc3ccc(S(=O)(=O)O)cc3c(=O)n2-c2ccccc2)CC1 | > 50 µM | > 25 µM |  | 
CC(C)N1CCN(Cc2nc3ccc([N+](=O)[O-])cc3c(=O)n2-c2ccccc2F)CC1 | > 50 µM | 4.4 µM | > 11.4 | 
CCN1CCN(Cc2nc3ccc(C#N)cc3c(=O)n2-c2ccccc2)CC1 | > 50 µM | 1.1 µM | > 45.5 | 
O=c1c2cc([N+](=O)[O-])ccc2nc(CN2CCNCC2)n1-c1ccccc1 | > 50 µM | 0.2 µM | > 250 | 
CCN1CCN(Cc2nc3ccc(-c4nnn[nH]4)cc3c(=O)n2-c2ccccc2)CC1 | > 50 µM | > 25 µM |  | 
O=c1c2cc([N+](=O)[O-])ccc2nc(CN2CCNCC2)n1-c1ccccc1F | > 50 µM | 0.2 µM | > 250 | 
CN(C)c1ccc(-n2c(CN3CCNCC3)nc3ccc([N+](=O)[O-])cc3c2=O)cc1 | > 50 µM | > 25 µM |  | 

Structure (SMILES) | CC50 [1] | EC50 [2] | selectivity ratio [3] | further results
O=C1CN(Cc2nc3ccc([N+](=O)[O-])cc3c(=O)n2-c2ccccc2F)CCN1 | > 50 µM | > 25 µM |  | 
O=c1c2cc([N+](=O)[O-])ccc2nc(C2CCNCC2)n1-c1ccccc1 | > 50 µM | 3.6 µM | > 13.9 | 
COC(=O)c1ccc(/N=C2\CN(C)CCN2C)c(C(=O)Nc2ccccc2)c1 | > 50 µM | 2 µM | > 25 | 
CN1CCN(C)/C(=N/c2ccc([N+](=O)[O-])cc2C(=O)Nc2cccc(F)c2)C1 | > 50 µM | 0.1 µM | > 500 | 
O=c1c2cc([N+](=O)[O-])ccc2nc(CN2CCOCC2)n1-c1ccccc1F | > 50 µM | 8.7 µM | > 5.7 | 
CCN1CCN(c2nc3ccc([N+](=O)[O-])cc3c(=O)n2-c2ccccc2)CC1 | > 50 µM | > 25 µM |  | 
O=c1c2cc([N+](=O)[O-])ccc2nc(CN2CCNCC2)n1-c1ccsc1 | > 50 µM | 1.4 µM | > 35.7 | 
CN1CCN(Cc2nc3ccc([N+](=O)[O-])cc3c(=O)n2-c2ccccc2F)CC1 | > 50 µM | 0.8 µM | > 62.5 | 
CN1CCN(C)/C(=N/c2ccc([N+](=O)[O-])cc2C(=O)Nc2ccsc2)C1 | > 50 µM | 0.5 µM | 100 | 
CCN1CCN(C)C/C1=N\c1ccc([N+](=O)[O-])cc1C(=O)Nc1ccccc1 | > 50 µM | 0.05 µM | > 1000 | 
CCN1CCN(Cc2nc3ccc(C(=O)O)cc3c(=O)n2-c2ccccc2)CC1 | > 50 µM | > 25 µM |  | 
CN1CCN(C)/C(=N/c2ccc([N+](=O)[O-])cc2C(=O)NCc2ccccc2)C1 | > 50 µM | 3.7 µM | > 13.5 | 
CN1CCN(C)/C(=N/c2cc([N+](=O)[O-])ccc2C(=O)Nc2ccccc2)C1 | > 50 µM | 8.4 µM | > 6 | 
CN1CCN(C)/C(=N/c2ccc(C#N)cc2C(=O)Nc2ccccc2F)C1 | > 50 µM | 3.7 µM | > 13.5 | 
CN1CCN(C)/C(=N/c2ccc(C#N)cc2C(=O)Nc2cccc(F)c2)C1 | > 50 µM | 0.8 µM | > 62.5 | 
CCN1CCN(Cc2nc3ccc(-c4cccnc4)cc3c(=O)n2-c2ccccc2)CC1 | > 50 µM | > 25 µM |  | 
CCN1CCN(Cc2nc3ccc(-c4ccccn4)cc3c(=O)n2-c2ccccc2)CC1 | > 50 µM | > 25 µM |  | 
COc1ccc(-n2c(CN3CCNCC3)nc3ccc([N+](=O)[O-])cc3c2=O)cc1 | > 50 µM | 0.2 µM | > 250 | 
CCN1CCN(Cc2nc3ccc([N+](=O)[O-])cc3c(=O)n2-c2ccccc2F)CC1 | > 50 µM | 0.8 µM |  | inhibition [4]: Active; EC50 [5]: 0.3 µM; EC50 [6]: 0.6 µM; solubility [7]: > 122 µg/mL; fold change (FC) [8]: 3
CC(C)NC(=O)c1cc([N+](=O)[O-])ccc1/N=C1\CN(C)CCN1C | > 50 µM | > 25 µM |  | 

Structure (SMILES) | CC50 [1] | EC50 [2] | selectivity ratio [3] | further results
CCN1CCN(Cc2nc3ccc([N+](=O)[O-])cc3c(=O)n2-c2ccccc2)CC1 | > 50 µM | 0.3 µM | > 167 | 
CCN1CCN(Cc2nc3ccc([N+](=O)[O-])cc3c(=O)n2C)CC1 | > 50 µM | > 25 µM |  | 
CCN1CCN(Cc2nc3ccc([N+](=O)[O-])cc3c(=O)n2-c2ccc(F)cc2)CC1 | > 50 µM | 0.8 µM | > 62.5 | 
CN1CCN(C)/C(=N/c2cc(Cl)c(C#N)cc2C(=O)Nc2ccccc2)C1 | > 50 µM | 0.1 µM | > 500 | 
COc1cccc(-n2c(CN3CCNCC3)nc3ccc([N+](=O)[O-])cc3c2=O)c1 | > 50 µM | 5.1 µM | > 9.8 | 
COc1ccccc1-n1c(CN2CCNCC2)nc2ccc([N+](=O)[O-])cc2c1=O | > 50 µM | > 25 µM |  | 
O=c1c2cc([N+](=O)[O-])ccc2nc(CN2CCCCC2)n1-c1ccccc1F | > 50 µM | 4.7 µM | > 10.6 | 
O=c1c2cc([N+](=O)[O-])ccc2nc(CN2CCCNC2)n1-c1ccccc1 | > 50 µM | 1.1 µM | > 45.5 | 
CCN1CCN(Cc2nc3ccc([N+](=O)[O-])cc3c(=O)n2-c2cccc(F)c2)CC1 | > 50 µM | 0.4 µM | > 125 | 
O=c1c2cc([N+](=O)[O-])ccc2nc(CN2CCCNCC2)n1-c1ccccc1 | > 50 µM | 0.9 µM | > 55.6 | 
CN1CCN(C)/C(=N/c2ccc(C#N)cc2C(=O)Nc2ccccc2)C1 | > 50 µM | 0.4 µM | > 125 | 
CN1CCN(C)/C(=N/c2cc(F)ccc2C(=O)Nc2ccccc2)C1 | > 50 µM | > 25 µM |  | 
CN(C)c1cccc(-n2c(CN3CCNCC3)nc3ccc([N+](=O)[O-])cc3c2=O)c1 | > 50 µM | > 25 µM |  | 
CCN1CCN(Cc2nc3ccc(C(=O)N(C)C)cc3c(=O)n2-c2ccccc2)CC1 | > 50 µM | > 25 µM |  | 
CN1CCN(C)/C(=N/c2ccccc2C(=O)Nc2ccccc2)C1 | > 50 µM | > 25 µM |  | 
O=c1c2cc([N+](=O)[O-])ccc2nc(CN2CCN(c3ccccc3)CC2)n1-c1ccccc1F | > 50 µM | > 25 µM |  | 
COc1cccc(NC(=O)c2cc([N+](=O)[O-])ccc2/N=C2\CN(C)CCN2C)c1 | > 50 µM | 8.1 µM | > 6.2 | 
CN1CCN(C)/C(=N/c2cc(F)c(C#N)cc2C(=O)Nc2ccccc2)C1 | > 50 µM | 0.4 µM | > 125 | 
CCN1CCN(Cc2nc3ccc([N+](=O)[O-])cc3c(=O)[nH]2)CC1 | > 50 µM | > 25 µM |  | 
